4 compounds from ChEMBL document CHEMBL4325922, “Restoring Let-7 microRNA Biogenesis Using a Small-Molecule Inhibitor of the Protein-RNA Interaction” (ACS Med Chem Lett, 2018) can be followed below.

One experiment concerns the target T1, Protein lin-28 homolog A (Homo sapiens, UniProt Q9H9Z2).
T1 sequence (Q9H9Z2 whole entry): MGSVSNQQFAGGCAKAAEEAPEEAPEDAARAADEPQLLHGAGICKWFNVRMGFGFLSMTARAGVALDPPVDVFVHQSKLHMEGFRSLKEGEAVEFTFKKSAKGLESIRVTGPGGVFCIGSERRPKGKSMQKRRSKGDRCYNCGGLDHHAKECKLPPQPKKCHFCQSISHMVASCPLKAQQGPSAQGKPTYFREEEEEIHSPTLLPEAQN
Briefly: Inhibition of Cy5-preE-let-7g binding to recombinant human N-terminal His6-tagged Lin28a expressed in Escherichia coli Rosetta2 (DE3) pLysS measured after 30 to 60 mins by electrophoretic mobility shift assay. A general note: In EMSA bound probe runs differently from free probe, usually more slowly.

For experiment [1], the target named is T2, Protein lin-28 homolog A (Homo sapiens) (UniProt Q9H9Z2).
T2 sequence (whole entry): T1 sequence (Q9H9Z2 whole entry)
Kind of experiment: Inhibition of Cy5-preE-let-7g binding to recombinant human N-terminal His6-tagged Lin28a expressed in Escherichia coli Rosetta2 (DE3) pLysS at 15 uM measured after 30 to 60 mins by electrophoretic mobility shift assay relative to control.

Experiment [2] has as its target T3, Protein lin-28 homolog A/B (Homo sapiens) (UniProt Q6ZN17+Q9H9Z2). Kind of experiment: Inhibition of Lin28a/Lin28b in human paclitaxel-resistant JAR cells assessed as potentiation of paclitaxel induced cytotoxicity at 40 uM pretreated for 30 hrs followed by paclitaxel addition and measured after 72 hrs by WTS assay. The method in brief:
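Paclitaxel-resistant JAR persister cells, enriched by cytotoxic paclitaxel exposure and regrowth without drug. Cells pretreated 30 h with compound, then given paclitaxel for 72 h without compound; WST viability used to derive the paclitaxel IC50.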

The target in experiment [3] is T3, Protein lin-28 homolog A/B (Homo sapiens). Kind of experiment: Inhibition of Lin28a/Lin28b in human paclitaxel-resistant JAR cells assessed as reduction in IMP1 expression at 40 uM measured after 24 hrs by Western blot analysis. For orientation: Immunoblotting shows a protein as a band on a membrane.
Experiment [4] has the same target. Briefly: Inhibition of Lin28a/Lin28b in human paclitaxel-resistant JAR cells assessed as reduction in MDR1 expression at 40 uM measured after 30 hrs by Western blot analysis.
For experiment [5] the target is unchanged. Kind of experiment: Inhibition of Lin28a/Lin28b in human JAR cells assessed as increase in mature let-7a level at 5 to 10 uM after 20 hrs by TRIzol dye based qRT-PCR analysis. It is filed as cell-based. Summed up:
(§1)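 JAR cells (express Lin28a and Lin28b) exposed to compound for 20 h; miRNA levels quantified with U6 snRNA as endogenous control; three or more biological replicates, standard deviation, paired two-tailed t test.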
A general note: Quantitative PCR measures a nucleic acid by following its amplification.

Experiment [6] shares this target. Briefly: Inhibition of Lin28a/Lin28b in human JAR cells assessed as increase in mature let-7g level at 5 to 10 uM after 20 hrs by TRIzol dye based qRT-PCR analysis. It is filed as cell-based. Summed up: as §1
Experiment [7] shares this target. Kind of experiment: Inhibition of Lin28a/Lin28b in human JAR cells assessed as reduction in HMGA2 expression at 5 to 10 uM after 24 hrs by Western blot analysis. It is filed as cell-based. The method in brief:
(§2)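 Endogenous let-7 target proteins (HMGA2, IMP1, Ras, Lin28a) detected by Western blot in JAR or PA-1 cells after 24 h compound treatment.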

Experiment [8] has the same target. Kind of experiment: Inhibition of Lin28a/Lin28b in human JAR cells assessed as reduction in IMP1 expression at 5 to 10 uM after 24 hrs by Western blot analysis. Type of experiment: cell-based. Summed up:
as §2

Experiment [9] has the same target. Briefly: Inhibition of Lin28a/Lin28b in human JAR cells assessed as reduction in Ras expression at 5 to 10 uM after 24 hrs by Western blot analysis. Type of experiment: cell-based. Summed up: as §2
Experiment [10] shares this target. Kind of experiment: Inhibition of Lin28a/Lin28b in human JAR cells assessed as reduction in Lin28a expression at 5 to 10 uM after 24 hrs by Western blot analysis. Type of experiment: cell-based. Summed up:
as §2

Each structure is given as a SMILES string. The source made the active and inactive calls. No cut-off for these calls is given here.

T3 sequence (Q6ZN17 whole entry, looked up, one chain of several): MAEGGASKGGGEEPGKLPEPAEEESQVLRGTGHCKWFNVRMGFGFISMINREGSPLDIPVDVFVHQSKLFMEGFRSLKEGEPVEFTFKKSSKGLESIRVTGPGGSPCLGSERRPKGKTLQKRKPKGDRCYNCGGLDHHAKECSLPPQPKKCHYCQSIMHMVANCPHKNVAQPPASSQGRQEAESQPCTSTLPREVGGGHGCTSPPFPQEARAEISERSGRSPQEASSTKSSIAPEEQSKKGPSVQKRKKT

For `NC(=O)c1c(Nc2ccc(Cl)cc2Cl)[nH]c2c(Cl)c(Cl)ccc2c1=O`, the half-inhibitory concentration (IC50) at Protein lin-28 homolog A turned out to be 11 µM.
On to `NC(=O)c1c(Nc2ccc(F)cc2)[nH]c2c(Cl)ccc(Cl)c2c1=O`, for which the inhibition in experiment [1] worked out at 40%.
`CC1(C)Oc2cc(N3CCN(C(=O)OCc4ccccc4)CC3)c([N+](=O)[O-])cc2-c2c1cnn2-c1ccc(C(=O)O)cc1`: the inhibition result in experiment [2], in [3] and in [4] was “Active” in each case.
In the case of `COc1cccc(Nc2[nH]c3c(Cl)ccc(Cl)c3c(=O)c2C(N)=O)c1`, in experiment [1], the inhibition worked out at 14%. Besides, the outcome in experiment [5] and in experiment [6] was Active. Besides, the inhibition entry in experiment [7], in [8], in [9] and in [10] was “inactive” each time.

As usually defined, the IC50 is the concentration at which inhibition is half-maximal. A word on the inhibition: it is the change of the read-out against control, counted positive when it falls.
